ChEMBL document CHEMBL4414663, “Pyrazole-4-Carboxamide (YW2065): A Therapeutic Candidate for Colorectal Cancer via Dual Activities of Wnt/β-Catenin Signaling Inhibition and AMP-Activated Protein Kinase (AMPK) Activation” (J Med Chem, 2019)
Active and inactive are the calls of the source. No cut-off for these calls is given here.

Assays:
SW480 = test: Growth inhibition of human SW480 cells by Cell-titer-fluor reagent based assay; format: functional
HEK293 = test: Induction of Axin-1 protein expression in recombinant human Wnt-3a-induced Wnt-HEK293 cells at 1 uM by Western blot analysis; format: functional, cell-based
Homo sapiens = organism: Homo sapiens; test: Inhibition of Wnt/beta-Catenin signaling in human SW620 cells assessed as reduction in cyclinD1 mRNA expression at 10 uM incubated for 24 hrs by real-time PCR analysis; format: cell-based
Summary of the method: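 SW620 cells (RPMI 1640, 10% FBS) in 6-well plates, incubated 24 h, then treated with compound at several concentrations, three replicates each, for 24 h. Total RNA isolated with Trizol/phenol-chloroform; 2 µg reverse transcribed; Wnt target gene mRNA quantified by PCR.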

HT-29 [1] = test: Inhibition of colony formation in human HT-29 cells incubated for 14 days by crystal violet staining based assay; format: functional, cell-based
Summary of the method: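 SW480, SW620 or HT29 cells seeded at 300/well in 3 mL medium in 6-well plates with a concentration series of compound. After 14 days, fixed in 4% formaldehyde and stained with 0.5% crystal violet in 25% aqueous MeOH; colonies photographed.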

HT-29 [2] = test: Induction of apoptosis in human HT-29 cells incubated for 48 hrs by AAD-7 and FITC-annexin-V staining based flow cytometry; format: functional, cell-based
SW-620 [3] = test: Growth inhibition of human SW620 cells over-expressing constitutively active beta-catenin S33Y mutant incubated for 72 hrs by Cell-titer-fluor reagent based assay; format: functional; details: SW-620, 72 h
Summary of the method: (§1)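 SW620 cells, parental, overexpressing β-catenin S33Y, or with Axin-1 knocked down by lentiviral shRNA. Treated with compound or vehicle for 72 h.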

SW-620 [4] = test: Growth inhibition of human SW620 cells transfected with lentivrus-encoding shRNA against Axin-1 incubated for 72 hrs by Cell-titer-fluor reagent based assay; format: functional; details: SW-620, 72 h; summary of the method: as §1
SW-620 [5] = test: Growth inhibition of human SW620 cells incubated for 72 hrs by Cell-titer-fluor reagent based assay; format: functional; details: SW-620, 72 h; summary of the method: as §1
SW-620 [6] = test: Induction of apoptosis in human SW620 cells assessed as necrotic cells level at 1 uM incubated for 48 hrs by AAD-7 and FITC-annexin-V staining based flow cytometry (reference value: 0.027%); format: functional
SW-620 [7] = test: Induction of apoptosis in human SW620 cells assessed as viable cells level at 3 uM incubated for 48 hrs by AAD-7 and FITC-annexin-V staining based flow cytometry (reference value: 73.8%); format: functional
[8] = target: Cyclin-dependent kinase 17 (Homo sapiens) (UniProt Q00537); test: Inhibition of CDK17 (unknown origin) at 1000 nM relative to control
Summary of the method: (§2)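 Single-concentration screen at 1000 nM against a 273-kinase panel, reported as percent inhibition.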

[9] = target: Mitogen-activated protein kinase kinase kinase kinase 4 (Homo sapiens) (UniProt O95819); test: Inhibition of MAP4K4 (unknown origin) at 1000 nM relative to control; summary of the method: as §2
[10] = target: MAP kinase-activated protein kinase 3 (Homo sapiens) (UniProt Q16644); test: Inhibition of MAPKAPK3 (unknown origin) at 1000 nM relative to control; summary of the method: as §2
[11] = target: Serine/threonine-protein kinase PAK 3 (Homo sapiens) (UniProt O75914); test: Inhibition of PAK3 (unknown origin) at 1000 nM relative to control; summary of the method: as §2
[12] = AUC (0 to infinity) in C57BL/6J mouse at 5 mg/kg, iv by UPLC-MS analysis; format: ADME, organism-based; parameters: dose 5 mg/kg, route intravenous, time infinity; details: in vivo
Summary of the method: (§3)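 Male C57BL/6J mice, 2-3 months, 23-26 g. Single 5 mg/kg dose in 5% Kolliphor in saline, given iv (n=3) or by oral gavage (n=5). Tail-vein blood taken at 0.25, 0.5, 1, 4, 8 and 12 h and spun to plasma. Plasma analysed by LC-MS/MS on a triple quadrupole with a C18 column. Parameters from non-compartmental analysis.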

[13] = Cmax in C57BL/6J mouse at 5 mg/kg, po by UPLC-MS analysis; format: ADME, organism-based; parameters: dose 5 mg/kg, route oral; details: in vivo; summary of the method: as §3
[14] = Tmax in C57BL/6J mouse at 5 mg/kg, po by UPLC-MS analysis; format: ADME, organism-based; details: in vivo
Summary of the method: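 Male C57BL/6J mice, 2–3 months old, 23–26 g. Single 5 mg/kg dose in 5% Kolliphor in saline, IV (n = 3) or oral gavage (n = 5). Tail-vein blood taken at 0.25, 0.5, 1, 4, 8 and 12 h and centrifuged to plasma. Analysed by LC-MS/MS (QTRAP 4000, C18 column); parameters from non-compartmental analysis.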

SW-620 [15] = test: Antitumor activity against human SW620 cells xenografted in nude mouse assessed as reduction in tumor weight at 10 mg/kg, ip QD for 32 consecutive days; format: functional, organism-based
Summary of the method: (§4)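 Six-week-old nude mice injected subcutaneously with 2×10^6 SW620 cells. Randomised at mean tumor volume 100–200 mm³ (n=6/group). Given 10 or 50 mg/kg ip daily for 32 consecutive days; vehicle 10% DMSO, 10% Kolliphor, 80% saline. Tumor volume measured every other day. Tumors weighed after euthanasia at day 32. t test against vehicle.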

SW-620 [16] = test: Antitumor activity against human SW620 cells xenografted in nude mouse assessed as reduction in tumor volume at 50 mg/kg, ip QD for 32 consecutive days relative to control; format: functional; parameters: scale not given: the % may be the effect or the level left; summary of the method: as §4
[17] = Toxicity in C57BL/6 mouse assessed as effect on AST level at 100 mg/kg/day, ip for 21 days; format: organism-based; details: in vivo, 504 h
Mus musculus [18] = test: Activation of AMPK in nude mouse xenografted with human SW620 cells assessed as increase in AMPK phosphorylation at 50 mg/kg, ip QD for 32 consecutive days by Western blot analysis; format: functional, organism-based
Summary of the method: (§5)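 Nude mice carried subcutaneous SW620 xenografts (2×10^6 cells, right flank). Dosing began once mean tumor volume reached 100–200 mm³: 50 mg/kg ip once daily for 32 days, vehicle 10% DMSO/10% Kolliphor/80% saline. Tumors taken at day 32 and lysed in RIPA with protease inhibitors. Western blot with 20 µL of 2 mg/mL lysate on 7.5% SDS-PAGE, probed for pAMPK/AMPK or pACC/ACC, ECL detection.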

Mus musculus [19] = test: Activation of AMPK in nude mouse xenografted with human SW620 cells assessed as increase in ACC phosphorylation at 50 mg/kg, ip QD for 32 consecutive days by Western blot analysis; format: functional, organism-based; summary of the method: as §5
Mus musculus [20] = test: Inhibition of Wnt/beta-Catenin signaling in nude mouse xenografted with human SW620 cells assessed as reduction in Axin-2 mRNA expression at 50 mg/kg, ip QD for 32 consecutive days by RT-PCR analysis; format: organism-based; details: in vivo
Summary of the method: (§6)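 Six-week-old nude mice implanted subcutaneously in the right flank with 2×10^6 SW620 cells. Randomized at mean tumor volume 100–200 mm³, n = 6/group. Dosed IP once daily for 32 days at 10 or 50 mg/kg, or vehicle (10% DMSO, 10% Kolliphor, 80% saline). Tumors collected at day 32; Axin-2, MMP-7 and S100A4 expression measured by RT-PCR.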

Mus musculus [21] = test: Inhibition of Wnt/beta-Catenin signaling in nude mouse xenografted with human SW620 cells assessed as reduction in MMP7 mRNA expression at 50 mg/kg, ip QD for 32 consecutive days by RT-PCR analysis; format: organism-based; details: in vivo; summary of the method: as §6

Sequence of Serine/threonine-protein kinase PAK 3 (Homo sapiens) (O75914 whole entry, looked up): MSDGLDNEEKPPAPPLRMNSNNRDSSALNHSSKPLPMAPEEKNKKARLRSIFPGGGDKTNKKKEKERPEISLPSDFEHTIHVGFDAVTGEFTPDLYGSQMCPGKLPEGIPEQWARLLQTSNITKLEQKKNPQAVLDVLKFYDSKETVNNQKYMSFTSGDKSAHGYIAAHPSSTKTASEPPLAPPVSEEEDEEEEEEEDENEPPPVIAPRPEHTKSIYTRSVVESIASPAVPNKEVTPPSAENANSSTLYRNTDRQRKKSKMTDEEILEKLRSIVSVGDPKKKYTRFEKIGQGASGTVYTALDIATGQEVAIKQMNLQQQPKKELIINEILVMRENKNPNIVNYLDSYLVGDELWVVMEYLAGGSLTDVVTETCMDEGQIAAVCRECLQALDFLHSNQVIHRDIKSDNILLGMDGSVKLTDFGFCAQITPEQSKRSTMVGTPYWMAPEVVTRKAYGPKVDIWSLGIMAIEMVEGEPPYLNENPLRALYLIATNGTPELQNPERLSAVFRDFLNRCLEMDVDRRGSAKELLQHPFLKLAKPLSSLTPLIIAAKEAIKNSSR
Sequence of Cyclin-dependent kinase 17 (Homo sapiens) (Q00537 whole entry, looked up): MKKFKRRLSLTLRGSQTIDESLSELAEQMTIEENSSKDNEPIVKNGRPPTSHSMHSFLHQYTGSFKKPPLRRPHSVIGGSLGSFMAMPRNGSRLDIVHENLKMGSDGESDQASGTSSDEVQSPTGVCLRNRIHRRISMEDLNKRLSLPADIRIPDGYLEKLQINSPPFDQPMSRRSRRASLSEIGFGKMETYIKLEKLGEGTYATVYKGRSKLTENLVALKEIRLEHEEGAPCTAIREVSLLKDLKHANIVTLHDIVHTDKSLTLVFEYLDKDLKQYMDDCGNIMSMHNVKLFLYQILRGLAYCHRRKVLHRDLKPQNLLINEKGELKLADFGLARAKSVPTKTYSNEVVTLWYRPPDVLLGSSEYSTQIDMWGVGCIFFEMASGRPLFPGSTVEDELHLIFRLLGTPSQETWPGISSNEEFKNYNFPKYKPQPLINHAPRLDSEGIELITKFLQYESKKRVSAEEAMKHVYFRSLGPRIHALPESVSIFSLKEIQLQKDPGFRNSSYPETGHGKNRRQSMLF
Sequence of Mitogen-activated protein kinase kinase kinase kinase 4 (Homo sapiens) (O95819 2-1239 limits assumed): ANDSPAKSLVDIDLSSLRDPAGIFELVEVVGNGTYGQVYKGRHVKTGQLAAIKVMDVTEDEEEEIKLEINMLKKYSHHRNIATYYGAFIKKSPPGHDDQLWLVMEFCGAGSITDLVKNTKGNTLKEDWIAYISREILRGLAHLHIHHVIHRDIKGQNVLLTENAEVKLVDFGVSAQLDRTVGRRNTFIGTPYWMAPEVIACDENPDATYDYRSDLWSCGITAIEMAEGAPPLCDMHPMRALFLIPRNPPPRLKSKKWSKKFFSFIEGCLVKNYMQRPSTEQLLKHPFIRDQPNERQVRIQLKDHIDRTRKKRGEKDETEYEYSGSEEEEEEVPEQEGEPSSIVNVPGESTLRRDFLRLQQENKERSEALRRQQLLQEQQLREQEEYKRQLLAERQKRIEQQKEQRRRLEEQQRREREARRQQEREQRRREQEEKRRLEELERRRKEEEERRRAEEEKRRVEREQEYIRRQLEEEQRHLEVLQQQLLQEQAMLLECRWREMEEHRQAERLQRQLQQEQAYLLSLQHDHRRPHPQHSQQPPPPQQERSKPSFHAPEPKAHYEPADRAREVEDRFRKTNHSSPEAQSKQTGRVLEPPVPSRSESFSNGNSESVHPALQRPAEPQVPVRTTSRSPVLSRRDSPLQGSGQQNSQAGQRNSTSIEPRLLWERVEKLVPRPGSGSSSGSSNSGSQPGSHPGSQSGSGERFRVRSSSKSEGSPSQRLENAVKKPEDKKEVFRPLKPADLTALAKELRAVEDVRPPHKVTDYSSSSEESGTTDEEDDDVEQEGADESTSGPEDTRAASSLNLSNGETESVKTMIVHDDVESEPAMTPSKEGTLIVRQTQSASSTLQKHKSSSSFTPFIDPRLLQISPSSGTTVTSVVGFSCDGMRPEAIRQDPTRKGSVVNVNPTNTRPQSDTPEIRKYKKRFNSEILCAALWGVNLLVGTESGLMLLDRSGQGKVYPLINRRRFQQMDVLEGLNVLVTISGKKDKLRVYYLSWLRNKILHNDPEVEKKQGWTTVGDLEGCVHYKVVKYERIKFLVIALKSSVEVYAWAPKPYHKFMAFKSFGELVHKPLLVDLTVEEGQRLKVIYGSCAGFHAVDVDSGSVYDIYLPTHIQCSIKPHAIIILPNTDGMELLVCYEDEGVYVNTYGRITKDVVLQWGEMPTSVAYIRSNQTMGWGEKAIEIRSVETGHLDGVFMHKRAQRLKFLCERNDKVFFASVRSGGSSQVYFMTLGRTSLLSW
Sequence of MAP kinase-activated protein kinase 3 (Homo sapiens) (Q16644 whole entry, looked up): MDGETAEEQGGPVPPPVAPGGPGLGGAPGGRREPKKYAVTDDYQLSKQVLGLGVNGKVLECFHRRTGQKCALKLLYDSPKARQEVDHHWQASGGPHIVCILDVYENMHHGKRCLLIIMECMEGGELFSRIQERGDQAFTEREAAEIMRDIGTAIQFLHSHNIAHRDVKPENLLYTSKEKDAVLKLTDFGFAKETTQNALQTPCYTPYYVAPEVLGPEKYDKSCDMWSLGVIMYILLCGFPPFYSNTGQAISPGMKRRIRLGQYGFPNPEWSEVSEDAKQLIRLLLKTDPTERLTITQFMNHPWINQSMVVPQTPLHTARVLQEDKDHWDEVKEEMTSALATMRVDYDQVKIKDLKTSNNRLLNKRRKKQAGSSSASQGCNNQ

- GI50 (SW480): 2400 nM
- IC50 (SW-620 [3]): 67.8 nM
- IC50 (SW-620 [4]): 85.4 nM
- IC50 (SW-620 [5]): 11.6 nM
- inhibition [8]: Active
- inhibition [9]: Active
- inhibition [10]: Active
- inhibition [11]: Active
- AUC(0-inf) [12]: 57500 ng·h/mL
- Cmax [13]: 5200 ng/mL
- Tmax [14]: 18 min
- inhibition (INH) (Mus musculus [20]): Active
- inhibition (INH) (Mus musculus [21]): Active
Structure (SMILES): Cc1c(C(=O)Nc2ccc3ccccc3n2)cnn1-c1ccccc1Br
- Activity (HEK293): Active
- inhibition (Homo sapiens): Active
- inhibition (HT-29 [1]): Dose-dependent effect
- Activity (HT-29 [2]): Dose-dependent effect
- Activity (SW-620 [6]): 0%
- Activity (SW-620 [7]): 45%
- Activity (SW-620 [15]): Active
- Activity (SW-620 [16]): 49%
- Activity [17]: Non-Toxic
- Activity (Mus musculus [18]): Active
- Activity (Mus musculus [19]): Active
